Reference: publication PMC10842602 (Bioorganic & medicinal chemistry, 2023)
Where a chain is given by its changes, count along the chain named.

What was measured:
[1] = target: T1, WT human SLACK (Homo sapiens, UniProt Q5JUK3); test: Tl+ flux assay in HEK-293 cells stably expressing WT human SLACK; format: cell-based; conditions: CRC; IC50 for compounds of mode Inh (also cells printed Inactive)
T1 sequence (Q5JUK3 1-1235 isoform Q5JUK3-3): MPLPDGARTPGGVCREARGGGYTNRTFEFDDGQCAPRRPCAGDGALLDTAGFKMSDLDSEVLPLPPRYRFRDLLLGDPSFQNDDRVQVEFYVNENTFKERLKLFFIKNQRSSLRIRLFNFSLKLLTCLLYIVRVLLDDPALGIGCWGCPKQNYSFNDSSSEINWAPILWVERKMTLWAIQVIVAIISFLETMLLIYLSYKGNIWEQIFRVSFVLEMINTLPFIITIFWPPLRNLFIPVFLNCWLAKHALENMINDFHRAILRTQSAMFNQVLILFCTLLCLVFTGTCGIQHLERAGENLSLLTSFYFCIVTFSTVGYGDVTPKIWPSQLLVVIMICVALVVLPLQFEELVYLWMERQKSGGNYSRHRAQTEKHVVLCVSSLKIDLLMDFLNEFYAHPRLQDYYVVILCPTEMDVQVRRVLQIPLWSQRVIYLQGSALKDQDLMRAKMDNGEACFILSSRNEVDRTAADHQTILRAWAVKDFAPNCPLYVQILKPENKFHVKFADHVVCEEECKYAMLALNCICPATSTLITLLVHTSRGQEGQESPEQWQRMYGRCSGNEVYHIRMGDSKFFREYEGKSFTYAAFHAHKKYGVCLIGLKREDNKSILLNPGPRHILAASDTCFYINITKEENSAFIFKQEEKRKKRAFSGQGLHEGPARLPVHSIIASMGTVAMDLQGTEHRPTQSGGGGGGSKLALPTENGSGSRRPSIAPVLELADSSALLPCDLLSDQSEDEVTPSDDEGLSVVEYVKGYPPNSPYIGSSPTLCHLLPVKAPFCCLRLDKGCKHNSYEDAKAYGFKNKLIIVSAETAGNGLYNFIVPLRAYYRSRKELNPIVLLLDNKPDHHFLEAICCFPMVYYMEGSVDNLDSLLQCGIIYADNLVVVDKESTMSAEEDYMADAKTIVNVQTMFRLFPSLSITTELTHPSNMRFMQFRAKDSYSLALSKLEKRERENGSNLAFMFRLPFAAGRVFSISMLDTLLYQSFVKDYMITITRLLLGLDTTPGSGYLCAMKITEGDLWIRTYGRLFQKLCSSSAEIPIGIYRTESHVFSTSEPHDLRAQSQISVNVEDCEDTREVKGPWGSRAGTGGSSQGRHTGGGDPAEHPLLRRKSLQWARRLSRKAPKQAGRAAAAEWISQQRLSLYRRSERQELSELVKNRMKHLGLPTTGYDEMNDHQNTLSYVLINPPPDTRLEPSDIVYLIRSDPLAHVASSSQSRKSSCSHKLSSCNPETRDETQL
In short: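 Stably transfected HEK-293 cells expressing wild-type human SLACK; thallium flux read-out. IC50 or EC50 taken from concentration-response curves, and each compound classed as inhibitor, activator or not active. Efficacy is the response amplitude at 30 μM test compound, as a percentage of the maximum response to a reference SLACK inhibitor (for inhibitors) or loxapine (for activators).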

[2] = target: T2, human A934T SLACK (Homo sapiens, UniProt Q5JUK3, A915T); test: Tl+ flux assay in HEK-293 cells expressing A934T SLACK; format: cell-based; conditions: CRC
T2 sequence (Q5JUK3 1-1235 isoform Q5JUK3-3 A934T): T1 sequence (Q5JUK3 1-1235 isoform Q5JUK3-3) with A934T

[3] = target: Maxi-K (Slo1 α1/β3) (Homo sapiens, UniProt Q12791); test: Tl+ flux assay in HEK-293 cells expressing Maxi-K; format: cell-based; conditions: CRC
Sequence of Maxi-K (Slo1 α1/β3) (Q12791 whole entry, species assumed): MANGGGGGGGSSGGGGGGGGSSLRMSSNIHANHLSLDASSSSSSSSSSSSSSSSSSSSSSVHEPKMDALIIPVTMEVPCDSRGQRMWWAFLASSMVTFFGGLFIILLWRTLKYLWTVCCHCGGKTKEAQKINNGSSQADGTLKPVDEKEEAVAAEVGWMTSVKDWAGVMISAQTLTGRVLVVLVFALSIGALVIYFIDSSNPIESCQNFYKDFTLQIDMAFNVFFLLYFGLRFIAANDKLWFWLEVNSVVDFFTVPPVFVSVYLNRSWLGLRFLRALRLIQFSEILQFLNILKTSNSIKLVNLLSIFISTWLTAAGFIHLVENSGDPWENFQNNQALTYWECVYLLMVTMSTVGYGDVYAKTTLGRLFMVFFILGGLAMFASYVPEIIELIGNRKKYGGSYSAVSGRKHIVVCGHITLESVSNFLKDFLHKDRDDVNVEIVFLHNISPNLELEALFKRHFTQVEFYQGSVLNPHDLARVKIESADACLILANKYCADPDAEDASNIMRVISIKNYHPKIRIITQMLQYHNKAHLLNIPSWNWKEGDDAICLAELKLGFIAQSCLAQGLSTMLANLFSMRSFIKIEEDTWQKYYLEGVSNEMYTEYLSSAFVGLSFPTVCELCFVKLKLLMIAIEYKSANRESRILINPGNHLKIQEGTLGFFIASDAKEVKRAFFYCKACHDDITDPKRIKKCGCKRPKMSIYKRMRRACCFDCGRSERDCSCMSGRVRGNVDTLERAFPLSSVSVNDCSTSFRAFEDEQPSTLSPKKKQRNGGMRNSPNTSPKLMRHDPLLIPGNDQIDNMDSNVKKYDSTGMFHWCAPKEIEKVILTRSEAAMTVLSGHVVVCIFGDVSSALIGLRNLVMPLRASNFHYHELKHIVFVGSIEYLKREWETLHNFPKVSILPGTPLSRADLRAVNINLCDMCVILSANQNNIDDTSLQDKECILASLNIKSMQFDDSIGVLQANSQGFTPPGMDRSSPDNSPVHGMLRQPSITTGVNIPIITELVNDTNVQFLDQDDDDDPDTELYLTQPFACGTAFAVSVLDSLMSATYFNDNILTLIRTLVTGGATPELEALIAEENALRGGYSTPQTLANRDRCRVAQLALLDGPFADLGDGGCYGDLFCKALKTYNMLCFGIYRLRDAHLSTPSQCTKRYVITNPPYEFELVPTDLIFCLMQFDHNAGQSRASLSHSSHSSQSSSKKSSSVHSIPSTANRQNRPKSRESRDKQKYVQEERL
Sequence of Maxi-K (Slo1 α1/β3) (Q9NPA1 whole entry partner, species assumed): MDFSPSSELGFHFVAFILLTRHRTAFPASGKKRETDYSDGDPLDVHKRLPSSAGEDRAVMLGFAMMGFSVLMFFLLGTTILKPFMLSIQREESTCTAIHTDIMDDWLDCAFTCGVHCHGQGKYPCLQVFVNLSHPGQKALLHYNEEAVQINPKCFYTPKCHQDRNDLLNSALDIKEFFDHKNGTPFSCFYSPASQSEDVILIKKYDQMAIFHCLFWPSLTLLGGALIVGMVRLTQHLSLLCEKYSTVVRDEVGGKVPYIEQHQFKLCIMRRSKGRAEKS

[4] = target: T1, WT human SLACK; test: Whole-cell voltage-clamp electrophysiology, automated patch clamp; format: cell-based; conditions: CRC, CHO cells expressing WT SLACK
In short: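 CHO cells stably expressing wild-type human SLACK. Currents recorded in whole-cell voltage-clamp mode on an automated patch clamp platform. IC50 derived from concentration-response data for a selected subset of analogs.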

[5] = target: hERG (Homo sapiens, UniProt Q12809); test: Tl+ flux assay in HEK-293 stably expressing hERG; format: cell-based; conditions: 10 μM concentration
Sequence of hERG (Q12809 whole entry): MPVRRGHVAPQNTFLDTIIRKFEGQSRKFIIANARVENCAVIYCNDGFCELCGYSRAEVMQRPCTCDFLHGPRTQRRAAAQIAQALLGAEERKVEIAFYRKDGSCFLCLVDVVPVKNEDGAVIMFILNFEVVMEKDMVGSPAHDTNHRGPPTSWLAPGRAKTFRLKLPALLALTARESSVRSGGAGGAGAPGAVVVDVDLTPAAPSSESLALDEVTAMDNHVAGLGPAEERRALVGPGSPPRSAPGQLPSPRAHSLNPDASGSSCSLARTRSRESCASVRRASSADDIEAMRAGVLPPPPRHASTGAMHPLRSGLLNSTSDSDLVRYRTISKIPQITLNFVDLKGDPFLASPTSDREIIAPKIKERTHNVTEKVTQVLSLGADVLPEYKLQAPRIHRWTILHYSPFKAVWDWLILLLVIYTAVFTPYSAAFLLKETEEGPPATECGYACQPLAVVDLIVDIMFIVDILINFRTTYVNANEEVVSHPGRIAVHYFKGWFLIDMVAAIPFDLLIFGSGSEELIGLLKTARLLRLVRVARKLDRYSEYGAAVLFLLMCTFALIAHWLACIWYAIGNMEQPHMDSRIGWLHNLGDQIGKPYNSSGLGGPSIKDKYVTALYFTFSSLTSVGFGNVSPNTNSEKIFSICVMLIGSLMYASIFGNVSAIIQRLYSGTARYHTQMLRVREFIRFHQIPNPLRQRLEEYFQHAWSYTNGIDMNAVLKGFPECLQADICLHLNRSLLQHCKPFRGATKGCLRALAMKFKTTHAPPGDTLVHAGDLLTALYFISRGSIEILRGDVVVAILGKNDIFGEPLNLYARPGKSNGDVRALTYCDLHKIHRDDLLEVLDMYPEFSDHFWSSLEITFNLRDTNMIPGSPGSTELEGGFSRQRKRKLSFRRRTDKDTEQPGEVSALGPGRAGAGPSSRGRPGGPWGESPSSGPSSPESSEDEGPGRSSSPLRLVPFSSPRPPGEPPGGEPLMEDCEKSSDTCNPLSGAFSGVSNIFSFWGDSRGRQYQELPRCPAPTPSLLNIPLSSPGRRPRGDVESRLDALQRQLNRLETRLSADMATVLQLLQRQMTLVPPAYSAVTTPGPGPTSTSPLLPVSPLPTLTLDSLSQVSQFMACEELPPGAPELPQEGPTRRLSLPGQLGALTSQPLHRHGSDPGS

[6] = tested on: neurons from Kcnt1^L/L mice; conditions: brain slices, 10 μM; cited from earlier work
[7] = tested on: GABAA Cl– channels; conditions: binding displacement assay; cited from earlier work
[8] = Metabolic stability in mouse liver microsomes; format: in vitro ADME; conditions: multiple time points

Row | IC50 / EC50 [1] [µM] | A934T IC50 [2] | Maxi-K (Slo1 α1/β3) IC50 [3] | IC50 (whole-cell EP) [4] | predicted hepatic clearance (CLHEP) [8] [mL/min/kg] | Structure (SMILES) | hERG activity [5] | firing in neurons [6] | displacement at GABAA Cl– channels [7] [%]
1 | 1.1 | submicromolar potency | inactive | submicromolar potency |  | Cc1ccc2cccc(S(=O)(=O)N3CC(c4nc(-c5ccc(F)cc5)no4)C3)c2n1 [Compound 122, 3-(4-Fluorophenyl)-5-(1-((2-methylquinolin-8-yl)sulfonyl)azetidin-3-yl)-1,2,4-oxadiazole] | inactive |  | 
2 |  |  |  |  |  | C[C@H](NC(=O)c1cc(C(F)(F)F)nn1C)c1nc(-c2ccnc(C(F)(F)F)c2)no1 [Compound 3] |  | significant reduction in the firing | 74
3 | 3.2 |  | inactive |  |  | CCOc1ccccc1S(=O)(=O)N1CC(c2nc(-c3ccc(F)cc3)no2)C1 [Compound 43, 5-(1-((2-Ethoxyphenyl)sulfonyl)azetidin-3-yl)-3-(4-fluorophenyl)-1,2,4-oxadiazole] |  |  | 
4 | 4.8 | submicromolar potency | inactive | submicromolar potency |  | CCOc1ccccc1S(=O)(=O)N1CC(c2nc(-c3ccc(F)s3)no2)C1 [Compound 60, 5-(1-((2-Ethoxyphenyl)sulfonyl)azetidin-3-yl)-3-(5-fluorothiophen-2-yl)-1,2,4-oxadiazole] |  |  | 
5 | 7.4 |  | inactive |  | 75 | O=S(=O)(c1cccc2cccnc12)N1CC(c2nc(-c3ccc(F)cc3)no2)C1 [Compound 121, 3-(4-Fluorophenyl)-5-(1-(quinolin-8-ylsulfonyl)azetidin-3-yl)-1,2,4-oxadiazole] |  |  | 
6 | 8.7 |  | inactive |  |  | O=S(=O)(c1cccc2c1OCCC2)N1CC(c2nc(-c3ccc(F)cc3)no2)C1 [Compound 119, 5-(1-(chroman-8-ylsulfonyl)azetidin-3-yl)-3-(4-fluorophenyl)-1,2,4-oxadiazole] |  |  | 
7 | 3.7 |  | inactive |  |  | CC(C)Oc1ccccc1S(=O)(=O)N1CC(c2nc(-c3ccsc3)no2)C1 [Compound 27, 5-(1-((2-Isopropoxyphenyl)sulfonyl)azetidin-3-yl)-3-(thiophen-3-yl)-1,2,4-oxadiazole] |  |  | 
8 | 2.1 |  | inactive | submicromolar potency |  | CCOc1ccccc1S(=O)(=O)N1CC(c2nc(-c3ccsc3)no2)C1 [Compound 5, 5-(1-((2-Ethoxyphenyl)sulfonyl)azetidin-3-yl)-3-(thiophen-3-yl)-1,2,4-oxadiazole] |  |  | 
9 | 2.1 |  | inactive | submicromolar potency |  | CCOc1ccccc1S(=O)(=O)N1CC(c2nc(-c3ccc(F)cc3Cl)no2)C1 [Compound 58, 3-(2-Chloro-4-fluorophenyl)-5-(1-((2-ethoxyphenyl)sulfonyl)azetidin-3-yl)-1,2,4-oxadiazole] |  |  | 
